# Screening data as filed in PubChem BioAssay.
# Hits are enriched below; roughly 1.8% of the tested compounds scored in any of these assays.
# SKN-1 block = suppressors of acrylamide-induced Pgst-4::GFP reporter in worms, primary screen, SKN-1 inhibitor project, whole organism, uHTS, GFP/RFP fluorescence ratio, strain VP596; actives 0.49% (n = 360,000); inhibition, % at 21.8 µM; AID 624304, 2012; C. elegans VP596 Pgst-4::GFP/RFP ratio, 24 h;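 active = interference check ratio from 0.5 to 1.5 plus GFP to RFP signal ratio inhibition reaching or exceeding a fixed threshold, cut at about 30% in these data, passing the limit was not always enough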
# PREPL inhibitor = PREPL enzyme inhibitors, primary screen, biochemical, fluorescence polarization. inhibition, % at 5.96 µM. recombinant PREPL, fluorescence polarization activity-based probe. actives 0.68% (n = 320,000); in the data active = inhibition above about 43%;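 note: 0% = enzyme with DMSO and 100% = wells lacking enzyme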
# TbMetRS inhib = T. brucei MetRS inhibitors, primary screen, biochemical, luminescence | methionyl-tRNA synthetase (Trypanosoma brucei brucei) | actives 0.4% (n = 360,000) | AID 624268, 2012 | inhibition, % at 11.9 µM | purified T. brucei MetRS, ATP depletion, Kinase-Glo luminescence;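 active = inhibition above a per-plate cutoff of the control wells' mean inhibition plus 3 SD, cut at about 5.5% in these data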;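 note: 0% = DMSO wells median and 100% = median of wells with control inhibitor compound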
#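 assay system = parasite MetRS enzyme | timing = 15 min preincubation, 2 h reaction, all 25 °C | evaluation = percent inhibition relative to median high and low control wells | medium = HEPES buffer containing pyrophosphatase, BSA, spermine, DTT | compound = single dose, 11.9 µM final nominal, 0.9% final DMSO | detection = Kinase-Glo luminescence, ATP depletion format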
# E coli Lon inh = inhibitors of E. coli Lon protease, primary screen, biochemical, fluorescence polarization; inhibition, % at 7.94 µM; purified E. coli Lon protease; actives 0.42% (n = 360,000); in the data active = inhibition above about 13%, passing the limit was not always enough;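 note: 0% = enzyme with probe and DMSO and 100% = no enzyme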
# MT1-MMP act inh = blockers of MT1-MMP proenzyme processing, primary screen, HT1080 RFP-PRO-GFP cells, GFP/RFP fluorescence | GFP/RFP ratio fluorescence, overnight; percent of plate control window, DMSO zero | actives 0.061% (n = 360,000) | Matrix metalloproteinase-14 (Homo sapiens), P50281 | GFP/RFP ratio change, % at 20 µM;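 active = GFP/RFP ratio change of at least 30% with cell ATP level not reduced by more than half and red fluorescence within 50% of control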
#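 Test system: HT1080 cells expressing an RFP-PRO-GFP fluorescent reporter construct / Compound dosing: single-point 20 µM compound, 1% DMSO / Schedule: cells overnight before dosing, compound overnight, 37 °C, 5% CO2 / Evaluation: GFP/RFP fluorescence ratio / Control set: DMSO and RFP-L50D-GFP cell wells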
# iPSC survival up = enhancers of single-cell hiPSC survival, primary screen, ATPlite luminescence. AID 602274, 2012. 100% = ROCK inhibitor wells, 0% = DMSO. survival enhancement, % at 20 µM. actives 0.044% (n = 360,000); in the data active = survival enhancement above about 18%;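 note: cells exposed to compounds for 16 hours before the ATP read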
# Active calls of the source: *; x = no result given.
SMILES,SKN-1 block,PREPL inhibitor,TbMetRS inhib,E coli Lon inh,MT1-MMP act inh,iPSC survival up
Cc1ccc2ccc(C(Nc3ccccc3)c3ccc(F)cc3)c(O)c2n1 (centres undefined),13,x,-1,x,0,x
O=C(CNC(=O)C12CC3CC(CC(C3)C1)C2)NCc1ccccc1,6,-4,0,4,5,0
NC(=NC(=O)c1ccc(OCC(F)(F)F)nc1)c1ccccc1,38*,3,-1,-4,2,0
O=C(/C=C/c1cccs1)c1ccc(Br)cc1,37*,-7,0,1,-3,-5
COc1ccc(-c2cc(C(=O)Nc3c(C)nn(Cc4ccccc4)c3C)no2)cc1,36*,13,0,-11,10,-2
O=C(N=C1N=C2C=CC(Br)=CN2Cc2ccccc21)c1ccc([N+](=O)[O-])cc1[N+](=O)[O-],60*,37,0,-2,-4,0
Cc1cc(C)n2nc(SCC(=O)N/N=C/c3ccccc3F)nc2n1,-6,50*,-1,-2,7,-1
O=C(NC(Cc1ccccc1)C(=O)Oc1ccc2c(C(F)(F)F)cc(=O)oc2c1)OCc1ccccc1 (centres undefined),13,-10,-1,74*,-32,0
C1CCCN(c2nc3nonc3nc2N2CCCCCC2)CC1,8,7,-1,6,4,-2
CCc1cc2c(nc1CC)CCN(CC/C(C)=N/O[C@@H](C)c1cc(-c3c(C)cc(C)cc3C)no1)C2,x,-10,x,x,x,x
COc1ccc(Cn2cc(CN3CC(N4CCCC4)CS3(=O)=O)nn2)cc1 (centres undefined),-2,x,0,-5,-2,0
Cc1nn(CC(=O)OCC(=O)Nc2cccc(S(N)(=O)=O)c2)c(C)c1[N+](=O)[O-],16,11,1,-6,0,0
CC12CCC(=O)N1C(C(=O)OCc1c(Cl)cccc1Cl)CS2 (centres undefined),-7,0,0,-4,0,0
COc1ccc(C(=O)NN/C(=N/S(=O)(=O)c2ccc(C)cc2)c2ccccc2)cc1,37*,12,-1,2,0,0
Cc1cccc(NC(=O)C2C3CCCCC32)c1 (centres undefined),5,x,0,3,-2,0
CCOc1ccc(Nc2ccc([N+](=O)[O-])c3nonc23)cc1,37*,38,0,1,-39,0
CN1/C(=C/c2cc[n+](C)c3ccccc23)C=Cc2ccccc21,28,x,-1,-2,64*,-5
N/C(=N\OC(=O)/C=C/c1ccccc1)c1ccccc1,36*,4,1,-1,4,-1
CCOC(=O)c1c(N)sc2c1CCSC2,37*,22,-2,-21,-13,10
CCOC(=O)C1CCCN(C(=O)c2ccc3c(=O)n(Cc4ccccc4OC)c(=S)[nH]c3c2)C1 (centres undefined),11,-12,0,0,-1,-1
O=C(NCc1cccs1)c1csc([C@@H]2C[C@H](O)[C@@H](CO)O2)n1,10,x,0,-7,-1,-2
Cc1[nH]n(-c2ccccc2)c(=O)c1/C=N/c1ccccn1,51*,-4,-1,2,2,-1
O=C(N/N=C/c1c(O)n(Cc2ccco2)c(=O)[nH]c1=O)c1ccccc1,6,4,0,-35,-1,-1
CCO[C@@H]1OC(C(=O)NCc2nc3ccccc3[nH]2)=C[C@H](C2CC2)[C@H]1CCCO,7,-2,5,3,-5,-4
